# Published values collected from several papers.
# Protocols differ between the studies behind these lines.
# Observed: cell growth or viability
SMILES,cell line,method,time,IC50
CC1(C)CC[C@]2(C(=O)O)CC[C@]3(C)C(=CC[C@@H]4[C@@]5(C)CC[C@H](O)C(C)(C)[C@@H]5CC[C@]43C)[C@@H]2C1,ECa-109,MTT,48 h,78200 nM
CC1=C(O)C(=O)C=C2C1=CC=C1[C@@]2(C)CC[C@@]2(C)[C@@H]3C[C@](C)(C(=O)OCCCCCCCO)CC[C@]3(C)CC[C@]12C,MGC-803,MTT,48 h,400 nM
COc1cccc2c1C(=O)c1c(O)c3c(c(O)c1C2=O)C[C@@](O)(C(=O)CO)C[C@@H]3O[C@H]1C[C@H](N)[C@H](O)[C@H](C)O1,ECa-109,MTT,48 h,170 nM
CCc1c2c(nc3ccc(O)cc13)-c1cc3c(c(=O)n1C2)COC(=O)[C@]3(O)CC,COS-7,ATP luminescence,,131000 nM
COc1cc(Nc2nccc(-c3cnn4nc(OC)ccc34)n2)cc(C(F)(F)F)c1,NCI-N87,ATP luminescence,,640 nM
CC1=C(O)C(=O)C=C2C1=CC=C1[C@@]2(C)CC[C@@]2(C)[C@@H]3C[C@](C)(C(=O)OCCCCCO)CC[C@]3(C)CC[C@]12C,MGC-803,MTT,48 h,320 nM
O=c1[nH]cc(F)c(=O)[nH]1,MGC-803,MTT,48 h,39000 nM
CC1=C(O)C(=O)C=C2C1=CC=C1[C@@]2(C)CC[C@@]2(C)[C@@H]3C[C@](C)(C(=O)OCCCn4ccc5ccccc54)CC[C@]3(C)CC[C@]12C,MGC-803,MTT,48 h,1090 nM
CCOC(=O)c1[nH]c(Br)c(-c2ccc(SC)cc2)c1Br,MDA-MB-435,SRB,,626 nM
CC1=C(O)C(=O)C=C2C1=CC=C1[C@@]2(C)CC[C@@]2(C)[C@@H]3C[C@](C)(C(=O)OCCCCCCO)CC[C@]3(C)CC[C@]12C,MGC-803,MTT,48 h,390 nM
CC[C@H](C)C(=O)O[C@H]1C[C@H](O)C=C2C=C[C@H](C)[C@H](CC[C@@H](O)C[C@@H](O)CC(=O)O)[C@H]21,SW480,SRB,72 h,> 200 µg/mL
Cc1cccc(-n2ncc(Br)c(Br)c2=O)c1,NCI-H2030,resazurin,96 h,370 nM
CC1=C(O)C(=O)C=C2C1=CC=C1[C@@]2(C)CC[C@@]2(C)[C@@H]3C[C@](C)(C(=O)OCCCO)CC[C@]3(C)CC[C@]12C,MGC-803,MTT,48 h,290 nM
C#C[C@@]1(O)[C@@H](COP(=O)(O)OC[C@H]2O[C@@H](n3cc(F)c(=O)[nH]c3=O)C[C@@H]2O)O[C@@H](n2ccc(N)nc2=O)[C@@H]1O,FM3A/0,MTT,72 h,2.2 nM
N[C@@H](CC(=O)N1CCN(C(c2ccc(F)cc2)c2ccc(F)cc2)CC1)C(=O)N1Cc2ccccc2C1,Kasumi 1,ATP luminescence,48 h,40800 nM
CC(=O)O[C@@]12CO[C@@H]1C[C@H](O)[C@@]1(C)C(=O)[C@H](O)C3=C(C)[C@@H](OC(=O)[C@H](O)[C@@H](NC(=O)OC(C)(C)C)c4ccccc4)C[C@@](O)([C@@H](OC(=O)c4ccccc4)[C@H]21)C3(C)C,PC-12,MTT,,280 µg/mL
Cc1ccc(C(=O)N(CCCN)[C@@H](c2nc3cc(Cl)ccc3c(=O)n2Cc2ccccc2)C(C)C)cc1,MM1.S,ATP luminescence,72 h,12.6 nM
Cc1cnc(-c2ccc(-c3ccc(NC(=O)Nc4c(F)cc(F)cc4F)cc3F)c3c2C(=O)NC3)[nH]1,Kasumi 1,,,22 nM
Cc1nnc(C(=O)NC(C)(C)c2nc(C(=O)NCc3ccc(F)cc3)c(O)c(=O)n2C)o1,COS-7,ATP luminescence,,36400 nM
COCCCOC(=O)[C@]1(C)CC[C@]2(C)CC[C@]3(C)C4=CC=C5C(=CC(=O)C(O)=C5C)[C@]4(C)CC[C@@]3(C)[C@@H]2C1,MGC-803,MTT,48 h,400 nM
CC(=O)O[C@@]12CO[C@@H]1C[C@H](O)[C@@]1(C)C(=O)[C@H](O)C3=C(C)[C@@H](OC(=O)[C@H](O)[C@@H](NC(=O)OC(C)(C)C)c4ccccc4)C[C@@](O)([C@@H](OC(=O)c4ccccc4)[C@H]21)C3(C)C,143B,resazurin,72 h,2.9 nM
